Compound activity from PubChem BioAssay.
Most compounds without a hit are left out; they make up all but 3.9% or so of the library.
XBP1 UPR activ – activators of adaptive XBP1 UPR arm, primary screen, cell-based, CHO-XBP1 luciferase reporter, luminescence, uHTS | AID 463104, 2010 | activation, % at 20 µM | IRE1-XBP1 UPR activation; percent of tunicamycin response, DMSO as zero | 330,000 tested, 0.33% active;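 active means versus positive control, 20 µM dose yields 30% or more activation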;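 further: 100% = tunicamycin at 10 µg/mL and 0% = DMSO only wells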
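Assay system: CHO-XBP1 luciferase reporter cells; Schedule: 6 h treatment, 37 °C; Detection: glow luminescence from Steady-Glo reagent; Benchmarks: high control tunicamycin 10 µg/mL final, low control DMSO vehicle only.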
Gli-Sufu block – Gli-Sufu pathway antagonists, primary screen, luciferase luminescence, Sufu-KO-LIGHT cells, uHTS. Sufu-KO-LIGHT fibroblasts, Gli luciferase reporter luminescence. inhibition, % at 5 µM. 340,000 tested, 0.74% active. AID 588413, 2011;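 active means inhibition above about 55%, limit read from the data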;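 further: 0% = DMSO-treated cells and 100% = wells with medium but no cells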
697 NFkB inh – inhibitors of PMA/ionomycin-induced NF-kB reporter, 697 cells, primary screen, B-cell NF-kB inhibitor project, cell-based, luminescence, uHTS; 697 B-cell NF-kB luciferase reporter, 16 h; inhibition, % at 4 µM; 330,000 tested, 0.33% active; in the data active means inhibition above about 35%
CHOP inh – inhibitors of CHOP promoter induction, primary screen, cell-based, unfolded protein response, luciferase reporter | AID 2732, 2010 | 220,000 tested, 3.8% active | CHO-K1 CHOP-promoter luciferase, tunicamycin-induced, 15-18 h | inhibition, % at 10 µM;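 active means compounds that reduced the stress-induced luciferase reporter signal by more than about 70% of percent inhibition, limit read from the data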;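 further: 0% = tunicamycin plus vehicle and 100% = wells without tunicamycin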
CHOP UPR activ – activators of apoptotic CHOP UPR arm, primary screen, cell-based, CHO-CHOP luciferase reporter, luminescence, uHTS | UPR activation; percent of tunicamycin response over DMSO baseline | activation, % at 10 µM | 330,000 tested, 0.34% active | AID 449763, 2010;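 active means at 10 µM dose, activation of 40% or more, normalized to positive control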;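 further: 100% = tunicamycin at 10 µg/mL and 0% = DMSO alone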
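Test system: CHO-CHOP cells, stable luciferase reporter of PERK-eIF2a-CHOP signalling | Quantity: 500 CHO-CHOP cells per well | Buffer or medium: F12 plus 10% serum | Compound dosing: 10 µM single point, 0.5% DMSO | Schedule: 6 h compound treatment, 37 °C | Signal: Luciferase luminescence | Control set: Tunicamycin high control, DMSO low control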
Jurkat NFkB inh – inhibitors of induced NF-kB luciferase reporter, primary screen, TCR NF-kB activation inhibitor project, cell-based, luminescence, uHTS | Jurkat, PMA/ionomycin-induced NF-kB luciferase reporter | AID 435003, 2010 | 330,000 tested, 0.53% active | inhibition, % at 4 µM; in the data active means inhibition above about 50%
Jurkat NFkB conf – PMA/ionomycin-induced NF-kB reporter inhibitors, Jurkat retest, confirmation, T-cell NF-kB inhibitor project, cell-based, luminescence, single concentration; Jurkat NF-kB luciferase, 16 h; 2,700 tested, 27% active; AID 435020, 2010; inhibition, % at 4 µM; shares compounds with Jurkat NFkB inh;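 active means inhibition reaching about 45% at 4 µM in either replicate, limit read from the data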;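 further: plate controls were PMA/ionomycin stimulated DMSO wells for no effect and unstimulated DMSO wells for full effect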
697 NFkB conf – PMA/ionomycin-induced NF-kB reporter inhibitors, 697 retest, confirmation, B-cell NF-kB inhibitor project, cell-based, luminescence, single concentration. 2,000 tested, 35% active. AID 449746, 2010. shares compounds with 697 NFkB inh. 697 B-cell NF-kB luciferase, 16 h. inhibition, % at 4 µM; in the data active means inhibition mostly above about 28%, no sharp cut-off; inactive means mostly below about 22%
Active calls of the source: *; i = inactive; . = no result shown.

SMILES | XBP1 UPR activ | Gli-Sufu block | 697 NFkB inh | CHOP inh | CHOP UPR activ | Jurkat NFkB inh | Jurkat NFkB conf | 697 NFkB conf
COc1ccccc1C(=O)N(CCC1CCCN1C)c1nc2ccccc2s1 (configuration not stated) | -4 | 4 | -316 | -15 | -2 | -216 | 38 | -288
Fc1ccc(-n2nnc(-c3cccnc3Cl)n2)cc1 | -2 | -115 | -152 | -25 | 4 | -152 | -76 | .
Oc1cccc(/C=C/c2ccc3cccc(O)c3n2)c1 | 7 | 11 | -360 | . | 1 | -167 | -142 | -77
O=C(c1cccc(S(=O)(=O)N2CCc3ccccc32)c1)N1CCN(c2ccccn2)CC1 | 0 | 20 | i | 20 | 1 | -60 | . | i
CCOC(=O)c1c(-c2ccc(OC)cc2)csc1NC(=O)CCN1CCOCC1 | 1 | 14 | 3 | -5 | -1 | 3 | . | .
COc1ccc(-c2c[n+]3c(n2-c2ccc(C)cc2)CCCCC3)cc1 | -2 | 79* | 51* | 48 | 2 | 79* | 61* | 65*
Cc1cc(OCC(=O)NCCCN2CCOCC2)c2c(C)cc(=O)oc2c1 | -5 | 3 | 5 | . | 1 | 4 | . | .
O=C(NC(=S)Nc1ccccn1)c1ccc(-c2ccccc2)cc1 | -2 | -81 | -287 | . | 5 | -188 | -55 | -432
Cc1ccc(S(=O)(=O)N(C)C)cc1NC(=O)C(C)N(C)CCOc1ccc(Cl)cc1 (configuration not stated) | -1 | -13 | -4 | . | 0 | 4 | . | .
O=C(Nc1ccc2c(c1)OCCO2)Nc1ccc2c(c1)OCO2 | -4 | -84 | -215 | 12 | -2 | -185 | -93 | .
O=C(CCNS(=O)(=O)c1ccccc1)NNC(=O)COc1ccccc1F | 1 | 1 | 9 | . | 0 | 6 | . | .
COc1ccc2nc(NC(=O)c3cccs3)sc2c1 | -2 | -95 | -352 | 21 | 0 | -124 | . | -341
COc1ccc(C(=O)N2CCN(CCCc3ccccc3)CC2)cc1OC | 1 | 15 | -16 | . | 1 | -16 | . | .
Cc1ccc(-c2nc(-c3ccccc3)no2)cc1 | -17 | -121 | -295 | 9 | -6 | -177 | -123 | -283
Cc1cc(C)c2nc(N3C(=O)C(O)=C(C(=O)c4ccco4)C3c3cccc(O)c3)sc2c1 (configuration not stated) | 2 | 0 | -16 | . | 2 | -23 | . | .
COc1ccc(/C=N/NC(=O)c2nc(Cl)c(Cl)c(N)c2Cl)cc1COc1ccccc1F | 2 | 1 | -11 | 19 | -2 | -2 | . | .
COc1ccc(N=Cc2c(O)[nH]c3ccccc23)cc1 | 2 | -137 | -297 | 14 | 2 | -186 | -32 | -109
C/C(=N/N=C/c1ccc(N(C)C)cc1)c1ccccc1 | -7 | -33 | -274 | 58 | -7 | -163 | 1 | -48
COc1ccc(-c2nn(-c3ccccc3)cc2/C=N/NC(=O)c2ccc3c(c2)OCO3)cc1 | -6 | . | -7 | -10 | 8 | -32 | . | .
COc1ccc(C(=O)NN/C(=N/S(=O)(=O)c2ccc(C)cc2)c2ccccc2)cc1 | 2 | -91 | -192 | -13 | 4 | -181 | -107 | .
CCCn1cc(CN2CCC(n3nccc3NC(=O)c3ccccc3)CC2)c(C)n1 | -2 | 4 | 3 | . | -1 | 16 | . | .
Cc1ccc(NC(CC(=O)c2ccccc2)C(=O)O)cc1Cl (configuration not stated) | 1 | -104 | -254 | 27 | 4 | -204 | -15 | -22
CCOc1ccc(-n2c(-c3ccc(OC)cc3)c[n+]3c2CCCCC3)cc1 | 3 | 87* | 57* | 46 | 0 | 73* | 58* | 65*
CCOc1ccc(NC(=O)Nc2cccc(C(=O)O)c2)cc1 | -8 | -32 | 81* | 93* | -9 | 82* | 80* | 77*
O=C(Oc1cccc2ccccc12)c1ccccc1 | . | 1 | . | . | . | . | . | .
SMILES | XBP1 UPR activ | Gli-Sufu block | 697 NFkB inh | CHOP inh | CHOP UPR activ | Jurkat NFkB inh | Jurkat NFkB conf | 697 NFkB conf
COc1ccc(S(=O)(=O)NCc2ccccn2)cc1NC(=O)c1ccccc1C | -1 | -7 | -35 | . | 1 | 55* | 15 | .
CCOc1ccc(-c2cc(C(=O)N/N=C/c3cccnc3)c3ccccc3n2)cc1 | 6 | -43 | -393 | . | 4 | 58* | -4 | -301
O=C(Nc1cccc2ccccc12)c1ccc(OC(=S)N2CCOCC2)cc1 | 2 | -33 | -366 | 14 | 8 | -130 | . | -419
CCc1ccc(-c2nc(CS(=O)CC(=O)NCc3ccco3)c(C)o2)cc1 (configuration not stated) | -5 | 18 | 36* | . | -3 | 51* | 56* | 35*
COCCn1c(C)cc(C2=NNC(=NC3CC3)SC2)c1C | -7 | 91* | 68* | 103* | -10 | 75* | 94* | 65*
Cc1ccc(-c2cn(-c3ccccc3)c(=S)[nH]2)cc1C | -5 | -69 | -286 | . | 3 | -152 | -29 | -327
CC1(C)CC[C@]2(CO)CC[C@]3(C)C(=CCC4[C@@]5(C)CC[C@H](O)[C@@](C)(CO)C5CC[C@]43C)[C@@H]2C1 (some centres not stated) | 0 | 4 | 1 | . | -1 | 0 | . | .
O=C(NC(=S)Nc1ccc(Cl)cn1)c1cccs1 | -5 | -1 | -324 | 15 | 2 | -164 | -100 | -167
N#Cc1c(NC(=O)CSc2ncn[nH]2)sc2c1CCCCC2 | -5 | 34 | 70* | 91* | -7 | 63* | 65* | 59*
Cc1cc(NC(=O)c2nn(C)c(C)c2Br)no1 | 1 | 0 | -25 | . | 3 | -48 | . | .
Cc1ccsc1/C=N/N=C/c1sccc1C | -5 | -83 | -299 | . | 1 | -173 | -99 | -230
COc1ccc(C#Cc2c(-c3ccccc3)n(-c3ccccc3)c3ccc(CO)cc23)cc1 | 3 | -9 | -6 | . | 2 | 2 | . | .
Cc1ccccc1C(=O)Nc1ccc2c(c1)CCCN2C(=O)c1cccs1 | -2 | -8 | i | . | 1 | -52 | . | i
Cc1ccc(NC(=O)c2ccc3c(c2)OCO3)cc1Cl | -2 | -102 | -287 | . | 3 | -200 | -104 | -246
CC(C)CCn1cnc2c(sc3nc4c(cc32)CSC(C)(C)C4)c1=O | -1 | -15 | -359 | 53 | 4 | -208 | -65 | -286
